Test results from the EternaBench riboswitch data.

Test system: MS2 coat protein
Assay: apparent Kd, MS2 coat protein; higher = weaker binding; RNA-MaP array; FMN 200 µM where present
How it was run: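 Designs were transcribed by stalled E. coli RNA polymerase on Illumina sequencing-chip clusters. They were titrated with SNAP-549-labelled MS2 coat protein from 0.7 or 1.5 nM, doubling to 3 µM, in 100 mM Tris-HCl pH 7.5, 80 mM KCl, 4 mM MgCl2, BSA, DTT, yeast tRNA and Tween-20, without and then with constant ligand. The apparent Kd is the median of filtered per-cluster fits after normalisation of green signal to red-channel RNA signal and control-cluster median Fmax.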

[1] = designed as: ON switch for flavin mononucleotide, no ligand
[2] = ligand present: flavin mononucleotide, designed as: ON switch for flavin mononucleotide
[3] = designed as: OFF switch for flavin mononucleotide, no ligand
[4] = ligand present: flavin mononucleotide, designed as: OFF switch for flavin mononucleotide

| Sequence | apparent Kd [1] [nM] | apparent Kd [2] [nM] | apparent Kd [3] [nM] | apparent Kd [4] [nM] |
| --- | --- | --- | --- | --- |
| UUGGAGUUCGUAGGAUAUGUAGGAUAUUCCUACAUGAGGAUCACCCAUGUUGACAUGGAGGAAGGACAGAAGGACGAGCUCCAU | 206 | 225 | – | – |
| UUACUAUUGGAGAAGGCUCGAUAAUAUAUAAAGGGAGGAUAUCCAACAUGAGGAUCACCCAUGUUUCACCCAUAUGAGGAUCAC | – | – | 14.8 | 15.7 |
| GAGUAGAUCCGAGGAUAUACAAUCCGGAAACGGUACAUGAGGAUCACCCAUGUAGAAGGCGGAUCUACAGGUACUAAAGUACCC | – | – | 5.73 | 8.11 |
| AAUAACAGAGGAUAUACUAUUUUAUGUAUUUAUUAUUUUGAACAUGAGGAUCACCCAUGUAGAAGGCUGAUUAA | – | – | 29.6 | 27.2 |
| AGUCGGAGCAGAGGAUAUACAUGAGGAUCACCCAUGUAAAUGAAUGAAGCCUGGAAACAGGCAAUGUAGAAGGCUGCUCCGACA | – | – | 17.6 | 54.2 |
| UACAGACAUGAGGAUCACCCAUGUAAGGAUAUCGGUACCGAUGGCAUAAUCUGCUCGGCGAGAAGGUACAGUGU | – | – | 22.6 | 24.9 |
| UGUCGGAGCAGAGGAUAUUACAUGAGGAUCACCCAUGUAUGAACCCAUAGCUGGAAACAGCAAUGUAAGAAGGCUGCUCCGACA | – | – | 8.97 | 82.4 |
| AUUGAUAGCACAGGAUAUUGAGAUUUGAAUUGACAAGAAGGGUGUACAUGAGGAUCACCCAUGUAAUGGCUGCCUCGUUGAUUA | – | – | 57.8 | 132 |
| UUGGACGUCGUAGGAUAUGUAGGACAUUCCUACAUGAGGAUCACCCAUGUUGACAUGGAAGAAGGACAGAAGGACGAUGUCCAU | 152 | 10.6 | – | – |
| UCUCAGUGAGGAUAUGCCAGGGACUAAUUCGUCCACCCGUCGCAGAAGGCACAUGAGGAUCACCCAUGUGGAUG | – | – | 109 | 54.5 |
| CUUUUGUGAGGAUAUCAGUAGUAAUAAAAUAAAAUUACUACUGAGAAGGCACAUGAGGAUCACCCAUGUUCCUC | – | – | 40 | 182 |
| GAAAAGCGAGGAUAUACAUGAGGAUCACCCAUGUGUUGGGUGCGUUGGCUAGUCGUCUGUAGAAGGCGCACAAA | – | – | 904 | 466 |
| GGUCCAUCAUGAGGAUAUGGCACCUUAUUGGUGCCAGAAGGCAUGUCUAUAGACAUGAGGAUCACCCAUGUAAUAAAGUGGACC | 922 | 49.3 | – | – |
| ACCGUGUCAGGAUAUCCUGCUGUGCGGACUCUGUCUUCACGGGAGAAGGGACAUGAGGAUCACCCAUGUUUGAG | – | – | 20.2 | 25.4 |
| AGUAGAUCAGGAUAUACGUGAAAGGUCAAAGUGUCCCUUCUACAUGAGGAUCACCCAUGUAGAAGGGAUCUACA | – | – | 12.8 | 12.5 |
| CUGUUCAGUGUAGGAUAUGCAUAUUCCCAUUAUGCAGAAGGACAUGAGGAUCACCCAUGUAUGUUAUUAUCAUGUGUUACAUGC | – | – | 33.6 | 124 |
| CCUAGUUGGUAAGGAUAUCCUACACUAUUCUGACCCGUGCAAGCUACAUGAGGAUCACCCAUGUGGGAGAAGGUGCGUCAACGC | – | – | 13.8 | 15.2 |
| GUAGCAACAUGAGGAUCACCCAUGUAGGAUAUCGCUAUUGUAAUCAUGAAACAUGAUUACAAUAGCGAGAAGGACAUAUGCUAA | – | – | 8.33 | 10.7 |
| GACUUGCGCACAGGAUAUCCACGUAGCGGACGUGGAGAAGGGUGACAUGAGGAUCACCCAUGUACGUAAGUCUGGAUCACUUCC | 48.3 | 21.8 | – | – |
| GGUGGACAUGAGGAUCACCCAUGUGAGGAUAUCGGCUGGCUAGUGGCGGAUGGCUUCUCGAGAAGGCGCAUAGU | – | – | 76.9 | 66 |
| UCACGGGACUAAGGAUAUAUGUGUACCAUUUUCAUAGAAGGUAGAAUGUUUGAUCAUAAACUAAACAUGAGGAUCACCCAUGUU | – | – | 27 | 25.1 |
| CACCGUAACAGAGGAUAUGAUACAUGAGGAUCACCCAUGUAAUAAAUGAGAAUUUCGAAUGUACCUCAGAAGGCUGGAACCGGC | – | – | 45.7 | 96.6 |
| AGUACCAUGUAGAAGGCAUAUCUCAAAGAGAUAUGAGGAUAUACAUGAGGAUCACCCAUGUAAAUGUACUCCAGGAAACUGGAA | – | – | 28.3 | 136 |
| AGCUGUGGCCGAGGAUAUCUAAUAAUCCCAACCGAAAUAUAAUCGGACAUGAGGAUCACCCAUGUAGAGAAGGCGGUCUCAGCA | – | – | 143 | 307 |
| UGCUACGUUUCGUAGCAGUGUCAUCGAGAAGGCCCUGACAUGAGGAUCACCCAUGUUGUUACAUGGGAGGAUAUCGAUGAUACG | 12 | 4.9 | – | – |
| AUCAGCUCGUCAGGAUAUACGUCACUGCGUCAGCACUGUGGUAAGAUCACAUGAGGAUCACCCAUGUAGAAGGGACGAGCUGAU | – | – | 17.7 | 172 |
| AAGCUCGUGUGAGGAUAUGCCGCCGUUUCGGCUGCAGAAGGUGCUACGUUACAUGAGGAUCACCCAUGUCUCUGUUGUUUCGUC | 29.9 | 24.8 | – | – |
| CUAGCGUAUGUAGGAUAUCGGACUGUUUCAGUCUGAGAAGGACAUGAGGAUCACCCAUGUAUAGCUACGUGAGUAGCUCGCUAG | – | – | 20.4 | 32.4 |

| Sequence | apparent Kd [1] [nM] | apparent Kd [2] [nM] | apparent Kd [3] [nM] | apparent Kd [4] [nM] |
| --- | --- | --- | --- | --- |
| UCCUUGUCCUGAGGAUAUCCGAGGUUCCCAAAAGGAGAAGGCAGGACAUGAGGAUCACCCAUGUACCCAGAAAACGUGCAGAGU | – | – | 122 | 25 |
| CUUCUGUCAGGAUAUGCGAAUCACCACUAGGUCAGUGGUGAGCAGAAGGGACAUGAGGAUCACCCAUGUAAAGU | – | – | 37 | 166 |
| AAAAAGUCAGGAUAUGUCAAAGGUCACGAAAGUGACAAAGGACAGAAGGGACAUGAGGAUCACCCAUGUAAAAA | – | – | 30.2 | 46.1 |
| AACUAACAUGAGGAUCACCCAUGUCAGGAUAUGCAUCAAUCAAUCAAUCAAUCAAUCAGCAGAAGGGACACUAC | – | – | 16.8 | 19.4 |
| GGCGGACAUGAGGAUCACCCAUGUAAGGAUAUUAGGCGAUCGUCGAAAGACGAUAGCCUGAGAAGGUACGCGCC | – | – | 14.7 | 17.2 |
| AGAUGACGAUGUCAUCUUCGUCGGACAUGAGGAUCACCCAUGUAGGAUAUGCUACUCAAAGAGUAGCAGAAGGACAUGUGUCUU | – | – | 24.6 | 92.1 |
| AUGAGUAAAGCAGGAUAUCUAUUGUCUCUGUAACAUGAGGAUCACCCAUGUAGAGAAGGGCUUAGUCAUACUCUUCGGAGUUGA | – | – | 7.27 | 9.55 |
| UUUACAUGAGGAUCACCCAUGUCUGUCACACGUAUGUGCAAUCAGGAUAUGAUCUCAAGAAUGAAUUAGAAGGGAUAAAGAGAA | 212 | 250 | – | – |
| AAGUUUAACGAAGGAUAUGGUUACAUGAGGAUCACCCAUGUAAUGGUUGUGAUAUUGAUUAAGUUCCAGAAGGUCGUAUACAUA | – | – | 109 | 301 |
| ACAUCGUGAGACAUGAGGAUCACCCAUGUGUGAUAGUGGGCACAGGAUAUCCAGACUUGGAAUCUGGAGAAGGGUGAUCGUUAA | 86.7 | 129 | – | – |
| UUGUACGUCGUAGGAUAUGUAGGAUAUUCCUACAUGAGGAUCACCCAUGUUGACAUGGAAGAAGGACAGAAGGACGAUGUCCAU | 429 | 7.83 | – | – |
| CAGAUCGGCUAGGAUAUCCAUGGUAUGUUACGAGGAGAAGGAGUCACAUGAGGAUCACCCAUGUCUCAUACUGA | – | – | 24.7 | 31.8 |
| UUUUAACAUGAGGAUCACCCAUGUGAGGAUAUCGAAAUUUAUAUUAAUAUUAUUAUAACGAGAAGGCACAUUUU | – | – | 66.5 | 82.9 |
| UGAUAGGACAGAGGAUAUACGUAUAAAUAUCCUCACAUGAGGAUCACCCAUGUAGAAGGCUGUCCUAUCUAAGUCGGAAACGAC | – | – | 15.6 | 317 |
| GCAAAUUAGUGAGGAUAUACAUAAUUUAUUUCUGUAGAAGGCACAAACCUCAAGACAUGAGGAUCACCCAUGUGGUAUUUAAGC | – | – | 155 | 415 |
| AAUUAACAUGAGGAUCACCCAUGUGAGGAUAUGGUAUUAUUUGGACAGUUAUGAUAUACCAGAAGGCACAAAUA | – | – | 32.6 | 45.9 |
| AGUAAGAUGCAGAAGGUGUCAGCUAGAGCUACGACAUGAGGAUCACCCAUGUACUAGAAACAGUACAAGGAUAUGCAUCUUACA | 80.2 | 8.27 | – | – |
| CUUUUGUGAGGAUAUUAGUAGUAAAUAAAUUAAAUUACUACUGAGAAGGCACAUGAGGAUCACCCAUGUUCCUC | – | – | 31.3 | 243 |
| AACAGUACAGGAUAUACAUGAGGAUCACCCAUGUGAUCAUCAAGUGCCGUAGCACGAAGUAGAAGGGUACUGGA | – | – | 207 | 57 |
| CGUGCUUAUGUAGGAUAUGGUUAUCUAUGUCUAGUUACUAGACAUAGAUAACCAGAAGGACAUGAGGAUCACCCAUGUAGCACG | – | – | 14.6 | 25.8 |
| UGGUUGUGUGUCAGGAUAUGGUCUGGUGUUUCGGGCUAGAAGGGACAUGAGGAUCACCCAUGUGGCUGGCGGGU | – | – | 262 | 439 |
| AAUUUACAUGAGGAUCACCCAUGUGAGGAUAUGAUACUAUGUACUUCGGUACAUAGUAUCAGAAGGCAUGUGAA | – | – | 128 | 97.7 |
| GGAUGUCAAAGACAUCCUUAACGAACAUGAGGAUCACCCAUGUAGGAUAUGCUACUCAAAGAGUAGCAGAAGGACAUGUGCCUU | – | – | 34.5 | 270 |
| GGAUCGCGUGUGAGGAUAUGCUCGACCUUGGUCGAGCAGAAGGCACAUGAGGAUCACCCAUGUGACCUCGGUCC | – | – | 87.5 | 451 |
| GAUUCACAUGAGGAUCACCCAUGUCGUUUAAUGGGAGGAUAUACGUGGACCGUAGUCCGCGUAGAAGGCCUAAUUG | 95.1 | 25.6 | – | – |
| AUAAAGUGAGGAUAUACAUGAGGAUCACCCAUGUGAAAGUCUAAAAAAAUGACAAAAAGUAGAAGGCACAAAUA | – | – | 23.8 | 24.3 |
| AGUGUCAUCGAGAAGGCCUUAACAUGAGGAUCACCCAUGUUAUAACAUGGGAGGAUAUCGAUGAUACAGCUACGUUUCGUAGCA | 286 | 18.2 | – | – |
